Test results: ChEMBL document CHEMBL4007381, “Synthesis, X-ray crystal structure and anti-tumor activity of calix[n]arene polyhydroxyamine derivatives” (Eur J Med Chem, 2016)
Activity calls are given as the source filed them. The rule behind the calls is not given here.

What was measured:
HeLa [1] = assay: Cytotoxicity against human HeLa cells assessed as reduction in cell viability at 10 uM measured after 72 hrs by SRB assay relative to control; format: functional; details: read-out: GI
Summary of the method: (§1)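 Adherent cells were seeded at 1-5 × 10⁴/well and grown 24 h at 37 °C in 5% CO₂. They were treated at a single 10 µM concentration for 72 h in triplicate wells. Read-out was SRB staining after TCA fixation, with dye dissolved in Tris base and OD read at 565 nm. Viability was expressed relative to control.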

SK-OV-3 [2] = assay: Cytotoxicity against human SKOV3 cells assessed as reduction in cell viability at 10 uM measured after 72 hrs by SRB assay relative to control; format: functional; details: SK-OV-3, 72 h, read-out: GI; summary of the method: as §1
SK-OV-3 [3] = assay: Induction of apoptosis in human SKOV3 cells assessed as effect on Bax expression at 3 uM measured after 24 to 48 hrs by Hoechst-33342 staining-based immunofluorescent analysis relative to DMSO-control; format: functional, cell-based
Summary of the method: (§2)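 SKOV3 cells in 24-well plates were given 3 µM compound or DMSO. They were fixed with 4% paraformaldehyde for 20 min, permeabilized with 0.3% Triton X-100 for 10 min and blocked with sheep serum. Primary antibody (caspase-3, p53, Bcl-2 or Bax) was applied overnight at 4 °C, then fluorescein-conjugated secondary for 1 h and Hoechst 33342 for 15 min. Slides were imaged by fluorescence microscopy.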

A549 [4] = assay: Cytotoxicity against human A549 cells assessed as reduction in cell viability at 10 uM measured after 72 hrs by SRB assay relative to control; format: functional; details: A549, 72 h, read-out: GI; summary of the method: as §1
SK-OV-3 [5] = assay: Cell cycle arrest in human SKOV3 cells assessed as accumulation at G0/G1 phase at 3 uM measured after 48 hrs by propidium iodide staining-based FACS analysis (reference value: 49.47 +/- 1.91%); format: functional
SW1990 [6] = assay: Cytotoxicity against human SW1990 cells assessed as reduction in cell viability at 10 uM measured after 72 hrs by SRB assay relative to control; format: functional; details: SW1990, 72 h, read-out: GI; summary of the method: as §1
SW1990 [7] = assay: Cytotoxicity against human SW1990 cells assessed as reduction in cell viability measured after 72 hrs by SRB assay; format: functional, cell-based; details: SW1990, 72 h
Summary of the method: (§3)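 Adherent cells in log phase were seeded at 1-5 × 10⁴/well and grown 24 h at 37 °C in 5% CO₂. They were exposed to 10 concentrations for 72 h, three wells each, then fixed with TCA and stained with SRB. Bound dye was dissolved in Tris base and read at OD 565 nm. Survival was expressed relative to vehicle (100%). Means came from ≥3 independent experiments, and apparent IC50 was read from the dose-response curves.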

SK-OV-3 [8] = assay: Induction of apoptosis in human SKOV3 cells assessed as upregulation of p53 expression at 3 uM measured after 24 to 48 hrs by Hoechst-33342 staining-based immunofluorescent analysis relative to DMSO-control; format: functional, cell-based; summary of the method: as §2
A549 [9] = assay: Cytotoxicity against human A549 cells assessed as reduction in cell viability measured after 72 hrs by SRB assay; format: functional, cell-based; details: A549, 72 h; summary of the method: as §3
SK-OV-3 [10] = assay: Cell cycle arrest in human SKOV3 cells assessed as decrease in accumulation at G2/M phase at 3 uM measured after 48 hrs by propidium iodide staining-based FACS analysis; format: functional
SK-OV-3 [11] = assay: Cytotoxicity against human SKOV3 cells assessed as reduction in cell viability measured after 72 hrs by SRB assay; format: functional, cell-based; details: SK-OV-3, 72 h; summary of the method: as §3
SK-OV-3 [12] = assay: Induction of apoptosis in human SKOV3 cells assessed as upregulation of caspase3 expression at 3 uM measured after 24 to 48 hrs by Hoechst-33342 staining-based immunofluorescent analysis relative to DMSO-control; format: functional, cell-based; summary of the method: as §2
Raji [13] = assay: Cytotoxicity against human Raji cells assessed as reduction in cell viability measured after 72 hrs by MTT assay; format: functional, cell-based
Summary of the method: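 Raji suspension cells (RPMI 1640, 10% FBS) were seeded at 1-5 × 10⁴/well and grown 24 h at 37 °C in 5% CO₂. They were exposed to 10 concentrations for 72 h in triplicate wells. MTT was added for 4 h, then HCl/isopropanol/SDS was added overnight, and OD was read at 550 nm. Data are means of ≥3 independent experiments, relative to vehicle, with apparent IC50 taken from the dose-response curves.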

SK-OV-3 [14] = assay: Induction of apoptosis in human SKOV3 cells assessed as downregulation of Bcl2 expression at 3 uM measured after 24 to 48 hrs by Hoechst-33342 staining-based immunofluorescent analysis relative to DMSO-control; format: functional, cell-based; summary of the method: as §2
SK-OV-3 [15] = assay: Cell cycle arrest in human SKOV3 cells assessed as accumulation at S phase at 3 uM measured after 48 hrs by propidium iodide staining-based FACS analysis(reference value: 37.31 +/- 3.48%); format: functional
MDA-MB-231 [16] = assay: Cytotoxicity against human MDA-MB-231 cells assessed as reduction in cell viability at 10 uM measured after 72 hrs by SRB assay relative to control; format: functional; details: MDA-MB-231, 72 h, read-out: GI; summary of the method: as §1
HeLa [17] = assay: Cytotoxicity against human HeLa cells assessed as reduction in cell viability measured after 72 hrs by SRB assay; format: functional, cell-based; summary of the method: as §3
Raji [18] = assay: Cytotoxicity against human Raji cells assessed as reduction in cell viability at 10 uM measured after 72 hrs by MTT assay relative to control; format: functional; details: read-out: GI
Summary of the method: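 Raji suspension cells were seeded at 1-5 × 10⁴/well and grown 24 h. They were treated at 10 µM for 72 h in triplicate wells. Read-out was MTT for 4 h, then solubilization in HCl/isopropanol/SDS overnight and OD at 550 nm, relative to control.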

MDA-MB-231 [19] = assay: Cytotoxicity against human MDA-MB-231 cells assessed as reduction in cell viability measured after 72 hrs by SRB assay; format: functional, cell-based; details: MDA-MB-231, 72 h; summary of the method: as §3
SK-OV-3 [20] = assay: Cell cycle arrest in human SKOV3 cells assessed as decrease in accumulation at S phase at 10 uM measured after 48 hrs by propidium iodide staining-based FACS analysis; format: functional
SK-OV-3 [21] = assay: Cell cycle arrest in human SKOV3 cells assessed as accumulation at G0/G1 phase at 10 uM measured after 48 hrs by propidium iodide staining-based FACS analysis; format: functional
SK-OV-3 [22] = assay: Cell cycle arrest in human SKOV3 cells assessed as decrease in accumulation at G2/M phase at 10 uM measured after 48 hrs by propidium iodide staining-based FACS analysis; format: functional

Row | SMILES | inhibition of growth at 10 µM (HeLa [1]) [%] | inhibition of growth at 10 µM (SK-OV-3 [2]) [%] | inhibition of growth at 10 µM (A549 [4]) [%] | inhibition of growth at 10 µM (SW1990 [6]) [%] | inhibition of growth at 10 µM (MDA-MB-231 [16]) [%] | inhibition of growth at 10 µM (Raji [18]) [%] | further results
1 | CC(C)(C)c1cc2c(O)c(c1)Cc1cc(C(C)(C)C)cc(c1OCC(=O)NCCO)Cc1cc(C(C)(C)C)cc(c1O)Cc1cc(C(C)(C)C)cc(c1OCC(=O)NCCO)C2 | 100 | 97 | 89 | 95 | 99 | 100 | Activity (SK-OV-3 [3]): inactive; Activity (SK-OV-3 [5]): 64.25%; IC50 (SW1990 [7]): 4.3 µM; Activity (SK-OV-3 [8]): Active; IC50 (A549 [9]): 4 µM; Activity (SK-OV-3 [10]): Active; IC50 (SK-OV-3 [11]): 2.8 µM; Activity (SK-OV-3 [12]): Active; IC50 (Raji [13]): 5 µM; Activity (SK-OV-3 [14]): Active; Activity (SK-OV-3 [15]): 24.19%; IC50 (HeLa [17]): 2.7 µM; IC50 (MDA-MB-231 [19]): 5.3 µM
2 | O=C(COc1c2cccc1Cc1cccc(c1OCC(=O)NCCO)Cc1cccc(c1OCC(=O)NCCO)Cc1cccc(c1OCC(=O)NCCO)Cc1cccc(c1OCC(=O)NCCO)Cc1cccc(c1OCC(=O)NCCO)Cc1cccc(c1OCC(=O)NCCO)Cc1cccc(c1OCC(=O)NCCO)C2)NCCO | 32 | 1 | 2 | 4 | 27 | 7 | –
3 | O=C(COc1c2cccc1Cc1cccc(c1OCC(=O)N(CCO)CCO)Cc1cccc(c1OCC(=O)N(CCO)CCO)Cc1cccc(c1OCC(=O)N(CCO)CCO)Cc1cccc(c1OCC(=O)N(CCO)CCO)Cc1cccc(c1OCC(=O)N(CCO)CCO)C2)N(CCO)CCO | 9 | 19 | 5 | 0 | 22 | 6 | –
4 | O=C(COc1c2cccc1Cc1cccc(c1O)Cc1cccc(c1OCC(=O)N(CCO)CCO)Cc1cccc(c1O)C2)N(CCO)CCO | 38 | 34 | 7 | 4 | 22 | 34 | –
5 | CC(C)(C)c1cc2c(OCC(=O)N(CCO)CCO)c(c1)Cc1cc(C(C)(C)C)cc(c1OCC(=O)N(CCO)CCO)Cc1cc(C(C)(C)C)cc(c1OCC(=O)N(CCO)CCO)Cc1cc(C(C)(C)C)cc(c1OCC(=O)N(CCO)CCO)Cc1cc(C(C)(C)C)cc(c1OCC(=O)N(CCO)CCO)Cc1cc(C(C)(C)C)cc(c1OCC(=O)N(CCO)CCO)C2 | 0 | 26 | 0 | 26 | 0 | 14 | –
6 | O=C(COc1c2cccc1Cc1cccc(c1OCC(=O)NCCO)Cc1cccc(c1OCC(=O)NCCO)Cc1cccc(c1OCC(=O)NCCO)Cc1cccc(c1OCC(=O)NCCO)Cc1cccc(c1OCC(=O)NCCO)C2)NCCO | 6 | 10 | 7 | 3 | 4 | 18 | –
7 | CC(C)(C)c1cc2c(OCC(=O)NCCO)c(c1)Cc1cc(C(C)(C)C)cc(c1OCC(=O)NCCO)Cc1cc(C(C)(C)C)cc(c1OCC(=O)NCCO)Cc1cc(C(C)(C)C)cc(c1OCC(=O)NCCO)Cc1cc(C(C)(C)C)cc(c1OCC(=O)NCCO)Cc1cc(C(C)(C)C)cc(c1OCC(=O)NCCO)C2 | 40 | 24 | 7 | 4 | 12 | 38 | –
8 | O=C(COc1c2cccc1Cc1cccc(c1OCC(=O)N(CCO)CCO)Cc1cccc(c1OCC(=O)N(CCO)CCO)Cc1cccc(c1OCC(=O)N(CCO)CCO)Cc1cccc(c1OCC(=O)N(CCO)CCO)Cc1cccc(c1OCC(=O)N(CCO)CCO)Cc1cccc(c1OCC(=O)N(CCO)CCO)Cc1cccc(c1OCC(=O)N(CCO)CCO)C2)N(CCO)CCO | 18 | 25 | 6 | 2 | 13 | 11 | –
9 | CC(C)(C)c1cc2c(OCC(=O)NCCO)c(c1)Cc1cc(C(C)(C)C)cc(c1OCC(=O)NCCO)Cc1cc(C(C)(C)C)cc(c1OCC(=O)NCCO)Cc1cc(C(C)(C)C)cc(c1OCC(=O)NCCO)Cc1cc(C(C)(C)C)cc(c1OCC(=O)NCCO)Cc1cc(C(C)(C)C)cc(c1OCC(=O)NCCO)Cc1cc(C(C)(C)C)cc(c1OCC(=O)NCCO)Cc1cc(C(C)(C)C)cc(c1OCC(=O)NCCO)C2 | 23 | 26 | 8 | 5 | 12 | 24 | –
10 | CC(C)(C)c1cc2c(OCC(=O)N(CCO)CCO)c(c1)Cc1cc(C(C)(C)C)cc(c1OCC(=O)N(CCO)CCO)Cc1cc(C(C)(C)C)cc(c1OCC(=O)N(CCO)CCO)Cc1cc(C(C)(C)C)cc(c1OCC(=O)N(CCO)CCO)Cc1cc(C(C)(C)C)cc(c1OCC(=O)N(CCO)CCO)Cc1cc(C(C)(C)C)cc(c1OCC(=O)N(CCO)CCO)Cc1cc(C(C)(C)C)cc(c1OCC(=O)N(CCO)CCO)Cc1cc(C(C)(C)C)cc(c1OCC(=O)N(CCO)CCO)C2 | 10 | 25 | 0 | 5 | 11 | 11 | –
11 | O=C(COc1c2cccc1Cc1cccc(c1O)Cc1cccc(c1OCC(=O)NCCO)Cc1cccc(c1O)C2)NCCO | 46 | 86 | 13 | 10 | 57 | 29 | Activity (SK-OV-3 [20]): Active; IC50 (SK-OV-3 [11]): 2.3 µM; Activity (SK-OV-3 [21]): Active; IC50 (MDA-MB-231 [19]): 1.6 µM; Activity (SK-OV-3 [22]): Active
12 | CC(C)(C)c1cc2c(O)c(c1)Cc1cc(C(C)(C)C)cc(c1OCC(=O)N(CCO)CCO)Cc1cc(C(C)(C)C)cc(c1O)Cc1cc(C(C)(C)C)cc(c1OCC(=O)N(CCO)CCO)C2 | 95 | 42 | 16 | 59 | 95 | 77 | IC50 (SW1990 [7]): 11.3 µM; IC50 (Raji [13]): 11.2 µM; IC50 (HeLa [17]): 8.1 µM; IC50 (MDA-MB-231 [19]): 5.2 µM
